RAD52 inh = inhibitors of human RAD52 DNA annealing; recombinant RAD52 DNA annealing, FRET fluorescence; inhibition, % at 18.7 µM; actives 0.46% (n = 360,000);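 active = every replicate showing at least 50% inhibition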
Target sequence (P43351 whole entry, looked up): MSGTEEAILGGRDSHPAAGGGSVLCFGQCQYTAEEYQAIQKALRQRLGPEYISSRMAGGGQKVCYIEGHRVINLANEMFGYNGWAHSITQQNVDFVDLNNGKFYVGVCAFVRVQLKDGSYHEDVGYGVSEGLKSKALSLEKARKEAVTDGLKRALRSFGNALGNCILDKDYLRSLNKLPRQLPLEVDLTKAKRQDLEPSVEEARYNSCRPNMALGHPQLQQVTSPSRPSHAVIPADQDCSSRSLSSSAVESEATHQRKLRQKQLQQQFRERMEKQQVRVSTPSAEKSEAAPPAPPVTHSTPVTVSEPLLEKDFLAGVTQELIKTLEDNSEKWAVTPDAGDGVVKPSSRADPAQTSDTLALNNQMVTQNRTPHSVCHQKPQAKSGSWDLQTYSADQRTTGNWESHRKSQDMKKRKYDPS
RAD54 inh = RAD54 (human) branch migration inhibition; Q92698; RAD54 Holliday junction branch migration, FAM/BHQ fluorescence; inhibition, % at 10.4 µM; actives 0.14% (n = 360,000);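 active = mean normalized replicate activity at least 40 and at least half of replicates scoring 40 or more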;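 note: inhibitors cause a drop in the FAM fluorescence signal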
Glyco luc inh = N-linked glycosylation inhibition | D54 ERlucT glycosylation luciferase reporter, 24 h; percent of 100 nM tunicamycin response | reporter increase, % at 12.5 µM | actives 0.23% (n = 360,000) | AID 588692;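 active = mean luciferase reporter signal, scaled so untreated is 0 and the glycosylation-blocking control 100, at or above a set limit in every replicate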;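 note: luciferase carries N-glycosylation sites so blocking glycosylation raises the light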
CaV13 FRET inh = Disruptors of the CACNA1D IQ motif to Ca2+-dependent inactivation inhibitor domain association, primary screening, Förster resonance energy transfer in intact living …; HEK cells, CFP/YFP FRET ICDI-IQ, plate reader, 10 min; percent FRET-ratio fall versus neutral wells; inhibition, % at 12.3 µM; actives 0.098% (n = 340,000);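 active = mean replicate inhibition of at least 30% and at least 1% of replicates passing that level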
FN deposition inh = fibronectin deposition inhibition; inhibition, % at 12.6 µM; actives 0.086% (n = 350,000); AH1F fibroblasts, Alexa488-fibronectin deposition fluorescence, overnight; AID 743247;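 active = mean inhibition across replicates of 30% or more, regardless of how many single replicates reach that level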
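Material: AH1F fibroblast monolayer depositing Alexa488-labelled fibronectin into matrix | Input: 10000 AH1F cells/well | Medium: DMEM plus 2% serum, read in PBS | Reagent: Alexa488-fibronectin, 24 nM final in well | Compound dosing: One dose per compound, pinned | Schedule: 1 h adhesion, overnight exposure | Measured by: Fluorescence at 485 nm excitation, 525 nm emission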
Hits are given with their value; – = inactive; · = not tested or not shown; + = active, no number; ! = a repeat was not active. Sampled rows, rich in hits. Any-hit rate of the full collection: about 0.7%.

SMILES	RAD52 inh	RAD54 inh	Glyco luc inh	CaV13 FRET inh	FN deposition inh
CCCCn1cnc2c(c(-c3ccccc3)c(-c3ccccc3)n2Cc2ccco2)c1=N	–	–	–	–	39.4
O=S(=O)([N-]c1nc2ccccc2nc1-n1cc[n+](Cc2ccccc2)c1)c1ccc(Br)cc1	–	–	48.3	–	–
CCOCCCNCc1ccc(OC)cc1	·	–	–	–	–
O=C(Nc1ccc2c(c1)[C@@H]1C[C@H](CC(=O)N3CCOCC3)O[C@H](CO)[C@@H]1O2)c1ccc2c(c1)OCO2	·	–	·	·	–
O=C(CCCN1C(=O)CSc2ncccc21)N1CCN(Cc2ccccc2)CC1	–	–	–	36.6	–
Cc1c(CCOC(=O)c2ccc([N+](=O)[O-])cc2)sc[n+]1CC(=O)c1ccccc1	–	·	–	–	–
Oc1cc(Nc2ccccc2)cc2cccnc12	–	–	38	–	·
C[C@@H]1CN([C@@H](C)CO)C(=O)Cc2cc(NC(=O)Cc3cn(C)c4ccccc34)ccc2O[C@@H]1CN(C)S(C)(=O)=O	–	–	·	·	·
CCC(=O)Nc1ccc2c(c1)C(=O)N(C)C[C@@H](OC)[C@H](C)CN(C(=O)CN1CCOCC1)[C@H](C)CO2	·	·	·	·	–
C[C@@H]1CN([C@H](C)CO)C(=O)c2cccc(NC(=O)Nc3ccc(C(F)(F)F)cc3)c2O[C@H]1CN(C)CC1CCCCC1	–	–	·	·	·
C[C@H]1CCCCO[C@H](CN(C)Cc2ccc(C(=O)O)cc2)[C@@H](C)CN([C@@H](C)CO)C(=O)c2cc(NC(=O)c3ccncc3)ccc2O1	102.0	–	·	·	·
CCC(=O)N1[C@@H]2c3ccc(-c4cccnc4)c(=O)n3C[C@H]1[C@H](CO)[C@H]2C(=O)NC1CCC1	–	–	·	·	·
Cc1ccc(NC(=O)COC(=O)c2cc(Cl)ccc2[N+](=O)[O-])c(C)c1	–	·	–	–	30.3
CCC(=O)Nc1ccc2c(c1)C(=O)N(C)C[C@H](OC)[C@H](C)CN(Cc1cncnc1)[C@H](C)CO2	·	·	·	·	–
O=C(NNc1c2ccccc2nc2ccccc12)c1ccc(O)cc1	–	·	–	43.7	–
Nc1ccc2nc(-c3ccccc3)cnc2c1	–	–	–	+	–
Cc1noc(C)c1NC(=O)Nc1ccc2c(c1)C(=O)N([C@@H](C)CO)C[C@@H](C)[C@H](CN(C)S(=O)(=O)c1ccc(Cl)cc1)OCCCC[C@@H](C)O2	–	–	·	·	–
COc1ccc(C2c3ccc4ccccc4c3Oc3ncn(CCN4CCOCC4)c(=N)c32)cc1OC (stereo not drawn)	–	·	–	–	30.2
CCC(=O)N(C)C[C@@H]1Oc2cc(-c3ccccc3F)ccc2S(=O)(=O)N([C@H](C)CO)C[C@H]1C	–	–	·	·	·
O=C1O[C@@H](c2ccccc2)[C@@H](c2ccccc2)N2[C@@H](c3ccccc3OCCO)[C@]3(C(=O)Nc4ccc(C#CCCO)cc43)[C@@H](C(=O)N3CCCCCCC3)[C@H]12	73	–	·	·	·
CCN(CC)S(=O)(=O)c1ccc(N2CCOCC2)c(NC(=O)c2[nH]c(C)c(C(C)=O)c2C)c1	–	–	63.1	–	–
COC(=O)c1ccc(/C=C/C(=O)c2ccc(OC)c(OC)c2)cc1	·	–	62.4	·	·
COc1ccc(CCn2c(=N)c(S(=O)(=O)c3ccccc3)cc3c(=O)n4ccccc4nc32)cc1	–	–	–	–	–
COc1ccc(NC(=O)N(C)C[C@@H]2OCCCC[C@@H](C)Oc3ccc(NS(=O)(=O)c4ccccc4)cc3C(=O)N([C@H](C)CO)C[C@@H]2C)cc1	84.7	–	·	·	–
OC[C@@H]1[C@H](c2ccc(/C=C/c3ccccc3)cc2)[C@H]2CN(Cc3cccnc3)CCCCN12	59.3	–	·	·	·
SMILES	RAD52 inh	RAD54 inh	Glyco luc inh	CaV13 FRET inh	FN deposition inh
CCOC(=O)Cc1csc(/N=C/c2c(O)n(-c3ccc(C)c(C)c3)c(=O)c3ccccc23)n1	·	·	71.5	–	–
CN(C)CCCN(C(=O)COc1ccc(Cl)cc1)c1nc2c(F)cccc2s1	–	·	–	–	–
OC[C@H]1[C@H](c2ccc(C#Cc3cccnc3)cc2)[C@@H]2CN(Cc3ccccc3F)CCCCN12	–	–	·	·	·
CN(C)CCCn1cnc2c(c1=N)C(c1ccccc1)c1ccc3ccccc3c1O2 (stereo not drawn)	76.2	–	–	–	–
O=Cc1s/c(=N\S(=O)(=O)c2ccccc2)n(CCCCl)c1Cl	–	·	–	–	52.3
C[C@H]1CCCCO[C@@H](CN(C)Cc2ccc(C(=O)O)cc2)[C@@H](C)CN([C@@H](C)CO)C(=O)c2cc(NC(=O)c3ccncc3)ccc2O1	105.8	–	·	·	·
C[C@@H]1CN([C@@H](C)CO)C(=O)c2cc(NS(=O)(=O)c3cccs3)ccc2O[C@H]1CN(C)S(=O)(=O)c1ccc(Cl)cc1	–	–	·	·	–
C[C@H]1CN([C@@H](C)CO)C(=O)c2cc(NC(=O)C3CC3)ccc2O[C@@H]1CN(C)CC1CCCCC1	–	–	·	·	·
CO[C@@H]1CN(C)C(=O)c2cc(NS(C)(=O)=O)ccc2OC[C@@H](C)N(Cc2ccccc2)C[C@@H]1C	–	–	·	·	–
COc1ccc(C#Cc2ccc([C@H]3[C@@H](CO)N4CCCCN(C(=O)Nc5cccc(F)c5)C[C@H]34)cc2)cc1	·	50.7	·	·	·
Cc1ccc2oc(=O)c3cc(C(=O)NCCCN4CC(C)CC(C)C4)sc3c2c1 (stereo not drawn)	–	–	–	–	–
NCCCC[C@H]1CNC(=O)C(=O)N1CCCCC1CCCCC1	–	–	–	–	–
O=C(O)C[C@@H]1C[C@H]2c3cc(NC(=O)C4CCC4)ccc3O[C@H]2[C@@H](CO)O1	–	·	·	·	·
O=C(Nc1ccccc1[N+](=O)[O-])c1cc(S(=O)(=O)N2CCOCC2)cs1	–	–	–	–	–
N#Cc1c(N)n(C2OC(CO)C(O)C2O)c2ncnc(N)c12 (stereo not drawn)	–	·	–	–	34
CN(C)CC#Cc1ccc([C@@H]2[C@@H](CO)N3CCCCN(CC4CCOCC4)C[C@H]23)cc1	–	–	·	·	·
COc1ccc(CN(C)C[C@H]2OCCCC[C@H](C)Oc3ccc(NC(=O)NC(C)C)cc3C(=O)N([C@H](C)CO)C[C@H]2C)cc1	–	–	·	·	·
CCN1CCN(Cc2ccc(NC(=O)c3cc(NC(=O)c4cc(-c5ccc(OC)cc5)n[nH]4)cc(OC)c3)cc2C(F)(F)F)CC1	–	–	–	–	–
OCC1OC(n2ccc3c(SCc4ccccc4)ncnc32)C(O)C1O (stereo not drawn)	–	–	32	–	–
COc1ccc(-c2csc(N(CCCN(C)C)C(=O)c3ccc(C(C)(C)C)cc3)n2)cc1	–	–	–	–	–
COCC(=O)N1C[C@H](C)[C@H](OC)CN(C)C(=O)c2cc(NC(=O)NC(C)C)ccc2OC[C@@H]1C	–	–	·	·	–
